Data set [1] in a line: Toxicity against Brine shrimp nauplii after 24 hrs. Particulars: artemia salina, in vivo; read-out: ED50. Type of data set: organism-based. In a few lines:
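Artemia salina nauplii hatched 38 h in sterile brine (sea salt 38 g/L, pH 8.5) under aeration; 10 nauplii per vial exposed to graded compound concentrations in 5 mL final volume, 37 °C, 24 h under incandescent light. Survivors counted; percent lethality versus vehicle-treated controls; ED50 from probit analysis; podophyllotoxin positive control.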

The test system of data set [2] is Bacillus subtilis. Description: Antibacterial activity against Bacillus subtilis NCIM 2063 after 24 hrs by agar well diffusion assay. Type of data set: functional. Particulars: NCIM 2063, 24 h. In a few lines:
(§1)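 Agar well diffusion per NCCLS; NCIM standard strains. Nutrient agar seeded with 0.1 mL bacterial suspension in sterile 0.85% saline at 10⁵ CFU/mL. Plates in triplicate, 37 0.5 °C, 24 h. MIC taken as lowest concentration giving complete growth inhibition.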
(In agar diffusion tests the substance spreads into inoculated agar from a disc or well.)

The test system of data set [3] is Staphylococcus aureus. Description: Antibacterial activity against Staphylococcus aureus NCIM 2079 after 24 hrs by agar well diffusion assay. Type of data set: functional. Particulars: NCIM 2079, 24 h. In a few lines: as §1
In data set [4] the test system is Micrococcus luteus. Description: Antibacterial activity against Micrococcus luteus NCIM 2155 after 24 hrs by agar well diffusion assay. Type of data set: functional. Particulars: NCIM 2155, 24 h. In a few lines: as §1
Data set [5] has as its system Pseudomonas aeruginosa. Description: Antibacterial activity against Pseudomonas aeruginosa NCIM 2036 after 24 hrs by agar well diffusion assay. Type of data set: functional. Particulars: NCIM 2036, 24 h. In a few lines: as §1
In data set [6] the test system is Klebsiella pneumoniae. Description: Antibacterial activity against Klebsiella pneumoniae NCIM 5082 after 24 hrs by agar well diffusion assay. Particulars: NCIM 5082, 24 h. Type of data set: functional. Put shortly:
as §1

The test system of data set [7] is Escherichia coli. Description: Antibacterial activity against Escherichia coli NCIM 2065 after 24 hrs by agar well diffusion assay. Particulars: NCIM 2065, 24 h. Type of data set: functional. In a few lines:
as §1

The test system of data set [8] is Proteus vulgaris. Description: Antibacterial activity against Proteus vulgaris NCIM 2813 after 24 hrs by agar well diffusion assay. Type of data set: functional. Particulars: NCIM 2813, 24 h. Put shortly:
as §1

Data set [9] relates to Candida albicans. Description: Antifungal activity against Candida albicans NCIM 3102 after 48 hrs by agar well diffusion assay. Type of data set: functional. Particulars: NCIM 3102, 48 h. Put shortly: (§2)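 Fungal spore suspensions in sterile distilled water set to final 10⁶ CFU/mL; 0.1 mL spread on Potato-Dextrose-Agar. NCCLS agar well diffusion with NCIM standard strains: 6 mm wells given 0.1 mL compound diluted in 1% DMSO, final 16 to 512 µg/mL. Triplicate plates held 48 h at 28 0.2 °C. MIC is lowest concentration fully inhibiting growth.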

Data set [10] has as its system Aspergillus niger. Description: Antifungal activity against Aspergillus niger NCIM 548 after 48 hrs by agar well diffusion assay. Particulars: NCIM 548, 48 h. Type of data set: functional. In a few lines:
as §2

The subject of data set [11] is Aspergillus oryzae. Description: Antifungal activity against Aspergillus oryzae NCIM 643 after 48 hrs by agar well diffusion assay. Type of data set: functional. Particulars: NCIM 643, 48 h. In a few lines: as §2
Data set [12] has as its system Penicillium chrysogenum. Description: Antifungal activity against Penicillium chrysogenum NCIM 738 after 48 hrs by agar well diffusion assay. Particulars: NCIM 738, 48 h. Type of data set: functional. In a few lines:
as §2

Data set [13] has as its system Bacillus pumilus. Description: Antibacterial activity against Bacillus pumilus NCIM 2327 after 24 hrs by agar well diffusion assay. Particulars: NCIM 2327, 24 h.

≈ marks a conversion by molar mass, not a printed value.

With `Cc1ccc(S(=O)(=O)NC(=O)Nc2ccccc2C(=O)/C=C/c2ccccc2)cc1`, in data set [1], the LC50 at 24 h was 25 µg/mL (≈ 59.5 µM). For the same molecule, the MIC in [2], in data set [3], in data set [4], in [5], in data set [6] and in data set [7] was 512 µg/mL (≈ 1220 µM) in each case. Further, the minimal inhibitory concentration (MIC) in data set [8], in data set [9], in [10], in data set [11], in data set [12] and in data set [13] was 512 µg/mL (≈ 1220 µM) in each case.
`Cc1ccc(/C=C/C(=O)c2ccccc2NC(=O)NS(=O)(=O)c2ccc(C)cc2)cc1`: the LC50 at 24 h in data set [1] stood at 15.3 µg/mL (≈ 35.2 µM). Also, the MIC in data set [2] was 256 µg/mL (≈ 589 µM); in [3], 128 µg/mL (≈ 295 µM); in [4], 256 µg/mL (≈ 589 µM); in data set [5], 256 µg/mL (≈ 589 µM); in data set [6] it was 256 µg/mL (≈ 589 µM); in [7], 256 µg/mL (≈ 589 µM). In addition, the MIC in [8], in [9], in data set [10], in data set [11], in data set [12] and in data set [13] was 256 µg/mL (≈ 589 µM) in each case.
For the molecule `Cc1ccc(S(=O)(=O)NC(=O)Nc2ccccc2C(=O)/C=C/c2ccc(N(C)C)cc2)cc1`, the LC50 at 24 h in [1] was determined as 38.1 µg/mL (≈ 82.2 µM). Besides, the MIC was determined as 64 µg/mL (≈ 138 µM) in data set [2]; 64 µg/mL (≈ 138 µM) in [3]; 128 µg/mL (≈ 276 µM) in data set [4]; 64 µg/mL (≈ 138 µM) in data set [5]; 128 µg/mL (≈ 276 µM) in data set [6]; 64 µg/mL (≈ 138 µM) in data set [7]. In addition, the MIC in [8] was determined as 128 µg/mL (≈ 276 µM); in data set [9] it was 128 µg/mL (≈ 276 µM); in data set [10] it was 256 µg/mL (≈ 552 µM); in data set [11], 256 µg/mL (≈ 552 µM); in data set [12], 256 µg/mL (≈ 552 µM); in data set [13], 64 µg/mL (≈ 138 µM).
As to `COc1cccc(/C=C/C(=O)c2ccccc2NC(=O)NS(=O)(=O)c2ccc(C)cc2)c1`, the LC50 at 24 h in data set [1] amounted to 23.2 µg/mL (≈ 51.4 µM). For the same molecule, the MIC in data set [2], in data set [3], in [4], in data set [5], in [6] and in data set [7] was 128 µg/mL (≈ 284 µM) each time. Moreover, the MIC in data set [8], in data set [9], in data set [10], in [11], in data set [12] and in data set [13] was 128 µg/mL (≈ 284 µM) throughout.
Take `COc1ccc(/C=C/C(=O)c2ccccc2NC(=O)NS(=O)(=O)c2ccc(C)cc2)cc1`: the LC50 at 24 h in [1] is 28.1 µg/mL (≈ 62.4 µM). In addition, the MIC in data set [2] was 64 µg/mL (≈ 142 µM); in data set [3] it was 128 µg/mL (≈ 284 µM); in data set [4], 128 µg/mL (≈ 284 µM); in data set [5] it was 64 µg/mL (≈ 142 µM); in [6], 128 µg/mL (≈ 284 µM); in [7], 128 µg/mL (≈ 284 µM). Besides, the MIC in data set [8], in data set [9], in data set [10], in data set [11], in data set [12] and in data set [13] was 128 µg/mL (≈ 284 µM) in each case.
With `COc1ccc(/C=C/C(=O)c2ccccc2NC(=O)NS(=O)(=O)c2ccc(C)cc2)cc1OC`, the LC50 at 24 h in data set [1] stood at 12.9 µg/mL (≈ 26.8 µM). For the same molecule, the MIC stood at 32 µg/mL (≈ 66.6 µM) in [2]; 64 µg/mL (≈ 133 µM) in data set [3]; 128 µg/mL (≈ 266 µM) in [4]; 32 µg/mL (≈ 66.6 µM) in data set [5]; 128 µg/mL (≈ 266 µM) in [6]; 64 µg/mL (≈ 133 µM) in data set [7]. The MIC in data set [8] stood at 128 µg/mL (≈ 266 µM); in data set [9] it was 128 µg/mL (≈ 266 µM); in data set [10], 128 µg/mL (≈ 266 µM); in data set [11], 128 µg/mL (≈ 266 µM); in data set [12], 128 µg/mL (≈ 266 µM); in data set [13], 64 µg/mL (≈ 133 µM).
In the case of `CC(=O)N1CCN(c2ccc(OCC3COC(Cn4ccnc4)(c4ccc(Cl)cc4Cl)O3)cc2)CC1` (stereo not drawn) [KETOCONAZOLE], the minimal inhibitory concentration (MIC) in data set [9], in data set [10], in [11] and in data set [12] was 16 µg/mL (≈ 30.1 µM) throughout.
For `COc1cc([C@@H]2c3cc4c(cc3[C@H](O)[C@H]3COC(=O)[C@H]23)OCO4)cc(OC)c1OC` [PODOFILOX], the LC50 at 24 h in data set [1] was 3.61 µg/mL (≈ 8.71 µM).

One may read the MIC as the smallest concentration in the dilution series that meets the test's criterion for growth inhibition. A high value points to weaker potency.

The values are drawn from ChEMBL document CHEMBL1938268, “Synthesis, characterization and in vitro biological evaluation of some novel diarylsulfonylureas as potential cytotoxic and antimicrobial agents” (Bioorg Med Chem Lett, 2012).
